What was measured:
cyclin K- CDK12/13 = conditions: HAP1 cells, 6 hours
[1] = system: CDK7-C312S expressing HAP1 cells; assay: Growth rate inhibition; format: cell-based, human; conditions: for GRmax in CDK7-C312S cells: HAP1 CDK7-C312S, 72 hours
In short: (§1)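 HAP1 WT or CDK7-C312S cells were seeded at 500 cells/well, adhered 24 h, then treated with a dilution series for 72 h. Live cells were identified by a dead-cell stain and Hoechst nuclear segmentation and counted at dosing and at 72 h. Counts were normalised to same-plate DMSO controls to give growth rate inhibition (GR) values. Technical duplicates in biological triplicate.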

HAP1 cells [2] = assay: LIVE/DEAD dye staining in HAP1 cells; format: cell-based, human; conditions: HAP1 WT and CDK7-C312S, 72 hours
In short: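 HAP1 WT and CDK7-C312S cells were plated at 500 cells/well and allowed to adhere 24 h before a dilution series of test compound. Cells were analysed at time of dosing and after 72 h. After a 1 h EdU pulse they were stained with LIVE/DEAD Far Red (1:2000), then fixed with 3.7% formaldehyde for 30 min. Mean dye intensity within Hoechst nuclear masks classified cells as live or dead. Technical duplicates, biological triplicate.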

CDK7-cyclin H [3] = assay: Competitive bioTHZ1 pulldown in HAP1 cells; format: cell-based, human; conditions: for time required for equivalent engagement of CDK7 (>50%): compared with 30 min for YKL-5-124
HAP1 cells [4] = assay: Growth rate inhibition; format: cell-based, human; conditions: for GRmax: HAP1 wild-type, 72 hours
In short: as §1

Jurkat cells = assay: Proliferation assay, Cell Titer Glo; format: cell-based, human; conditions: 72 h, highest concentrations
In short: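 Jurkat cells at 2 × 10^4 cells/mL were exposed 72 h to compound at final concentrations from 20μM to 600pM. Viability was read by CellTiter-Glo luminescence, and IC50 was fitted by nonlinear regression. Run in triplicate.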

CDK12/13 = conditions: ref Zhang et al., 2016; Gao et al., 2018; cited from earlier work
[5] = system: HAP1 cells expressing CDK7-C312S; assay: Cell cycle analysis; format: cell-based, human; conditions: 72 hours
In short: (§2)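 HAP1 WT and CDK7-C312S clones were seeded at 500 cells/well and allowed to adhere 24 h, then given a compound dilution series. Cells were analysed at dosing and after 72 h: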

[6] = system: Pol II CTD S2/S5/S7 phosphorylation; assay: Western blot of RNA Pol II CTD phosphorylation in HAP1 and Jurkat cells; format: cell-based, human; conditions: up to 2 uM, combination with 250nM THZ531
In short: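 HAP1 WT and CDK7-C312S cells were treated 24 h with compound at the indicated concentrations, alone or with 250nM CDK12/13 inhibitor co-treatment. Lysis was 30 min on ice in RIPA buffer (50mM Tris-HCl, 150 mM NaCl, 1% NP-40, 0.5% deoxycholate, 0.1% SDS, pH 7.4) with protease/phosphatase inhibitors and nuclease. Pol II CTD phospho-serine marks were immunoblotted and detected with infrared-labelled secondary antibodies (1:10,000).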

phospho-CDK1(T161) = assay: Western blot of CDK1 T-loop phosphorylation in HAP1 cells; format: cell-based, human; conditions: for effect on CDK1 T-loop phosphorylation: HAP1 WT, 24 hours, 125 nM to 2 μM YKL-5-124 or 2 μM YKL-5-167
In short: (§3)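 HAP1 WT and CDK7-C312S cells were treated 24 h across a concentration range, or with 2μM over a time course. Cells were lysed 30 min on ice in RIPA (50mM Tris-HCl, 150 mM NaCl, 1% NP-40, 0.5% deoxycholate, 0.1% SDS, pH 7.4) with protease/phosphatase inhibitors and nuclease. Blots were probed for phospho-T161 CDK1, phospho-T160 CDK2 and the total proteins, and detected with infrared-labelled secondaries.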

CDK9/CycT1 = CDK9/CycT1 (Homo sapiens, UniProt P50750); assay: Adapta Eu kinase assay, Km ATP; format: biochemical; conditions: read-out: IC50 CDK9
Chain of CDK9/CycT1 (P50750 whole entry): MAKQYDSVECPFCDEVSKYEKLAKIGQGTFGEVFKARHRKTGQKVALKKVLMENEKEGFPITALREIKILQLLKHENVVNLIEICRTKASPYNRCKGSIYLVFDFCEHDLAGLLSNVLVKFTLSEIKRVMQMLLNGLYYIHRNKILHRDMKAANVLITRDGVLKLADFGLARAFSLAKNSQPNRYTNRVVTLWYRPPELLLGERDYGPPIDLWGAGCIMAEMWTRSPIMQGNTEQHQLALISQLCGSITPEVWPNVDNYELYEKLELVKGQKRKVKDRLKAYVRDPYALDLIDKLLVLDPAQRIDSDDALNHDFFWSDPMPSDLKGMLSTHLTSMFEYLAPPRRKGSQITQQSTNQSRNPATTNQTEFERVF
Chain of CDK9/CycT1 (O60563 whole entry partner): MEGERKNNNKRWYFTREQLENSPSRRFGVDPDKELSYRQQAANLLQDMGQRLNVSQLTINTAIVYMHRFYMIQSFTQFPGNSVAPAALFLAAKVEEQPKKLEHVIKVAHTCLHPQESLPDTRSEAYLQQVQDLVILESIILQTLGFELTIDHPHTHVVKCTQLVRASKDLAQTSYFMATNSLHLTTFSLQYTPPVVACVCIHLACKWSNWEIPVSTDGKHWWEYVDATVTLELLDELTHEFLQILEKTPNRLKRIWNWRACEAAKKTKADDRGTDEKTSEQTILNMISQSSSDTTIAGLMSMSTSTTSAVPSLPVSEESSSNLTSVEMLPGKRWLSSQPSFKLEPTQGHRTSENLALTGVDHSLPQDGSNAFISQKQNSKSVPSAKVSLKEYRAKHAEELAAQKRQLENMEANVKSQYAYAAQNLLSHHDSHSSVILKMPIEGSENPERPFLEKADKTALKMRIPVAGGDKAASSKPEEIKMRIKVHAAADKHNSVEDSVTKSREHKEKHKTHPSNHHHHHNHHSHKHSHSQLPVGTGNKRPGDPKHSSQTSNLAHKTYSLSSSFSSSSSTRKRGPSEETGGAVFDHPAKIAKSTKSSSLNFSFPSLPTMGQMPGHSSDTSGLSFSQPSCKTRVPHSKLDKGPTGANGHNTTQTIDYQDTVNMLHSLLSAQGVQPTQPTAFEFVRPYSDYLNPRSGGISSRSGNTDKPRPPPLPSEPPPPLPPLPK

PARP cleavage = assay: Western blot for PARP cleavage; format: cell-based, human; conditions: HAP1, all conditions up to 2 μM and 48 hours
CDK7/Mat1/CycH = CDK7/Mat1/CycH (Homo sapiens, UniProt P50613); assay: Adapta Eu fixed time point in vitro kinase assay, Km ATP; format: biochemical
Chain of CDK7/Mat1/CycH (P50613 whole entry): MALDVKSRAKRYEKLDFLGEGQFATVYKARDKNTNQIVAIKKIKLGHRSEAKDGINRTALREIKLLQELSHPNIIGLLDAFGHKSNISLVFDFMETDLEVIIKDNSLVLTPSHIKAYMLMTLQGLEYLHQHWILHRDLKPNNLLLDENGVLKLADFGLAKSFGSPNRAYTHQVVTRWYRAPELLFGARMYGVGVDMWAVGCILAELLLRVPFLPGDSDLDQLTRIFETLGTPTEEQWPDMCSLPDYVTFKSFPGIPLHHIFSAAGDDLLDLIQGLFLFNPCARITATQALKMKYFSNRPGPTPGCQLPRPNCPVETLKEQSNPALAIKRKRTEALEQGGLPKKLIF
Chain of CDK7/Mat1/CycH (P51946 whole entry partner): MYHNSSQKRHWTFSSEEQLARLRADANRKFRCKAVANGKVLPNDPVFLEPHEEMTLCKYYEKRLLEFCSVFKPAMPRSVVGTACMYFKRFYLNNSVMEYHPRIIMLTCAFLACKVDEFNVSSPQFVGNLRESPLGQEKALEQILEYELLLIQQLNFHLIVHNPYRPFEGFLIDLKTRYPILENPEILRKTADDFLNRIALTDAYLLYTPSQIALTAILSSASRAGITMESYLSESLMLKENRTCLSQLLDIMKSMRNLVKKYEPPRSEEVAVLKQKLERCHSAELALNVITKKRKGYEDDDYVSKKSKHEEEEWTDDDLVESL
Chain of CDK7/Mat1/CycH (P51948 whole entry partner): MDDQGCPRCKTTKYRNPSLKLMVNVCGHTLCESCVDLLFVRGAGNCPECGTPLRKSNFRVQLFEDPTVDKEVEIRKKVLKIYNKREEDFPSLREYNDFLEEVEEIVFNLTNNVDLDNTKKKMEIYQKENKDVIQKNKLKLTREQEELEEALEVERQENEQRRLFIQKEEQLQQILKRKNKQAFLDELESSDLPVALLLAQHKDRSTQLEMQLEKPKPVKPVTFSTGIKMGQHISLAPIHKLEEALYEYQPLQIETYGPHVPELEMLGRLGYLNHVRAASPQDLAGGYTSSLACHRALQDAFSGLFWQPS

CDK13 = conditions: ATP 1mM, at the concentrations tested
[7] = system: CDK7-cyclin H-MAT1 trimeric complex; assay: Mass spectrometry analysis of covalent labeling of recombinant CAK complex; format: binding; conditions: recombinant complex incubated 4 hours at 37 °C
In short: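 Recombinant CAK complex (CDK7/cyclin H/MNAT1) was incubated with test compound or DMSO for 4 h at 37 °C and resolved by SDS-PAGE, then analysed by nanoLC/MS. Two unlabeled, non-cysteine CDK7 peptides served for normalization. For CE-MS, treated complex was denatured (0.1% Rapigest final), reduced (10 mM DTT), alkylated (22.5 mM iodoacetamide) and trypsin-digested overnight at 37 °C.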

CDK7 [8] = biological target: CDK7 (Homo sapiens, UniProt P50613); assay: Radioactive in vitro kinase assay at 1 mM ATP; format: biochemical; conditions: read-out: IC50 for CDK7; ATP concentration of 1mM
Chain of CDK7 (Homo sapiens, UniProt P50613) (P50613 2-346): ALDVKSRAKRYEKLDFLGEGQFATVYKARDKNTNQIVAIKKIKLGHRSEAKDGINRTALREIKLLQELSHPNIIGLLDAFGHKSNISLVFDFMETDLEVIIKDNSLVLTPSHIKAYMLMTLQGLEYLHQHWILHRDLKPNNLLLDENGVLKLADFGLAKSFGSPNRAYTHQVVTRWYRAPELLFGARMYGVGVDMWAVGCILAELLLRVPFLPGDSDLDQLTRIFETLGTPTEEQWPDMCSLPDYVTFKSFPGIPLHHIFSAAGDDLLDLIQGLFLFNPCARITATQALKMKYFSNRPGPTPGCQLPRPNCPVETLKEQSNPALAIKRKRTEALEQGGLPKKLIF
Chain of CDK7 (Homo sapiens, UniProt P50613) (P51946 whole entry partner): as the sequence (P51946 whole entry partner) above
Chain of CDK7 (Homo sapiens, UniProt P50613) (P51948 whole entry partner): as the sequence (P51948 whole entry partner) above

HAP1 cells [9] = assay: Cell cycle analysis; format: cell-based, human; conditions: HAP1 WT, 72 hours
In short: as §2

CDK7/CycH/Mat1 = CDK7/CycH/Mat1 (Homo sapiens, UniProt P50613); assay: Covalent inhibition kinetics, peptide substrate mobility shift assay; format: biochemical
Chain of CDK7/CycH/Mat1 (P50613 whole entry): as the sequence (P50613 whole entry) above
Chain of CDK7/CycH/Mat1 (P51946 whole entry partner): as the sequence (P51946 whole entry partner) above
Chain of CDK7/CycH/Mat1 (P51948 whole entry partner): as the sequence (P51948 whole entry partner) above

CDK2/CycA = CDK2/CycA (Homo sapiens, UniProt P24941); assay: Z'LYTE kinase assay, Km ATP; format: biochemical; conditions: read-out: IC50 CDK2
CDK7-C312S cells = format: cell-based, human; conditions: 500nM, 24 hr
In short: (§4)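 HAP1 WT or CDK7-C312S cells (1×106) were treated 24 h with 500nM or 2μM compound, alone or combined with a 250nM CDK12/13 inhibitor, with DMSO controls. RNA-seq was run in triplicate and genes were called differentially expressed at log2 fold change >1.5. Gene-set overlap between treatments was scored by Jaccard similarity index.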

CDK7 [10] = assay: KiNativ profiling in Jurkat cells; format: cell-based, human; conditions: 1μM, 6 hours
In short: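 Jurkat cells were treated 6 h with 1μM compound or DMSO, then sonicated in 50 mM HEPES pH 7.5, 150 mM NaCl, 0.1% Triton X-100 with phosphatase inhibitors. Cleared lysate was labelled 10 min with 20 μM desthiobiotin-ATP acyl-nucleotide probe, denatured, alkylated and trypsin-digested for 1 h at 37°C. Probe-labelled peptides were captured on streptavidin and quantified by mass spectrometry as probe-binding block versus DMSO.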

CDK7 C312S = format: cell-based, Human
In short: (§5)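 HeLa cells stably expressing FLAG-tagged wild-type or C312S CDK7 were treated 6 h with compound or DMSO and lysed. Substrate was 1 μg RPB1 with 25 μM ATP plus 10 μCi 32P-ATP. Read-out was SDS-PAGE and phosphorimaging.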

WT HAP1 cells = assay: RNA sequencing, differential expression and Jaccard analysis in HAP1 WT cells; format: cell-based, human; conditions: WT HAP1, 500nM, 24 hr, log2 fold change >1.5
In short: as §4

CDK12 = assay: Radioactive in vitro kinase assay at 1 mM ATP; format: biochemical; conditions: ATP 1mM, at the concentrations tested
CDK2(T160) = assay: Western blot of CDK2 T-loop phosphorylation in HAP1 cells; format: cell-based, human; conditions: HAP1 WT, 24 hours, 125 nM to 2 μM YKL-5-124 or 2 μM YKL-5-167
In short: as §3

CDK7-cyclin H [11] = assay: Competitive bioTHZ1 pulldown in Jurkat cells; format: cell-based, human; conditions: Jurkat cells versus HAP1 cells
CDK7 [12] = format: cell-based, Human; conditions: at 10μM, Hela cells treated 6 hours, wild-type CDK7
In short: as §5

CN(C)C/C=C/C(=O)Nc1ccc(C(=O)Nc2cccc(Nc3ncc(Cl)c(-c4c[nH]c5ccccc45)n3)c2)cc1 [THZ1, reference compound]
effect on pulldown of cyclin K- CDK12/13 (cyclin K- CDK12/13): bound to both CDK7 and CDK12/13
GRmax in CDK7-C312S cells [1]: unchanged
cell death by LIVE/DEAD dye (HAP1 cells [2]): induced substantially more cell death than YKL-5-124
time required for equivalent engagement of CDK7 (>50%) (CDK7-cyclin H [3]; HAP1 cells): twice as long
GRmax (HAP1 cells [4]): negative
maximal inhibition of proliferation (Jurkat cells): inhibit proliferation to zero

CN(C)C/C=C/C(=O)Nc1ccc(C(=O)N2CCC[C@@H](Nc3ncc(Cl)c(-c4c[nH]c5ccccc45)n3)C2)cc1 [THZ531]
times more potent on CDK12/13 than CDK7 (CDK12/13): approximately 20 times

C=CC(=O)Nc1ccc(C(=O)Nc2n[nH]c3c2CN(C(=O)N[C@H](CN(C)C)c2ccccc2)C3(C)C)cc1 [YKL-5-124, (S)-3-(4-acrylamidobenzamido)-N-(2-(dimethylammo)-1-phenylethyl)-6,6-dimethyl-4,6-dihydropyrrolo[3,4-c]pyrazole-5(1H)-carboxamide]
effect on pulldown of cyclin K- CDK12/13 (cyclin K- CDK12/13): no effect
effect on cell cycle distribution in CDK7-C312S cells [5]: cell cycle distribution was not affected
effect on phosphorylation of S5 and other Pol II CTD serine residues [6]: no effect
time to inhibition of T-loop phosphorylation (phospho-CDK1(T161); HAP1, 2μM): ≤ 12 h
effect on CDK1 T-loop phosphorylation (phospho-CDK1(T161)): inhibited CDK1 T-loop phosphorylation
concentration for reduced CDK1/2 activation (phospho-CDK1(T161); HAP1 and Jurkat cells): exceeding 1 μM
IC50 (CDK9/CycT1): 3020 nM
PARP cleavage / apoptosis (PARP cleavage): apoptosis was not induced
selectivity for CDK7 than CDK9 and CDK2 (CDK7/Mat1/CycH): 100 fold
IC50 (CDK7/Mat1/CycH; read-out: IC50 CDK7/Mat1/CycH, fixed time point, Km ATP): 9.7 nM
GR50 fold higher in CDK7-C312S than in wild-type cells ([1]; HAP1, 72 hours): at least 150 fold
GRmax in CDK7-C312S cells [1]: too high to be estimated accurately
inhibition of CDK13 (CDK13): no inhibition
efficiency of covalent labeling of CDK7 [7]: approximately 99%
cell death by LIVE/DEAD dye (HAP1 cells [2]): substantially reduced in CDK7-C312S cells
reduction of CDK7-cyclin H binding to bioTHZ1 (CDK7-cyclin H [3]; 100 nM, 30 min): > 50%
concentration that blocked pulldown of CDK7-cyclin H (CDK7-cyclin H [3]; HAP1 cells, 6 hours): about 30 nM
lowest concentration with engagement of CDK7 three hours after washout (CDK7-cyclin H [3]; washout after 3-hour treatment): 125 nM
IC50 (CDK7 [8]): 53.5 nM
effect on cell cycle distribution (HAP1 cells [9]): dose-dependent increase in G1 and G2/M phase cells and a corresponding loss of S phase cells
Ki (CDK7/CycH/Mat1; 1 mM ATP, 2-step inactivation model): 1.9 nM
covalently modifies CDK7 times faster than THZ1 (CDK7/CycH/Mat1; ratio of kinact values): approximately 11 times
IC50 (CDK2/CycA): 1300 nM
number of differentially expressed genes (CDK7-C312S cells): 583 genes
concentration at which strong anti-proliferative effects begin (HAP1 cells [4]; HAP1 and Jurkat cells): 100 nM
GRmax (HAP1 cells [4]): zero
CDK7 bound (block of desthiobiotin-ATP probe) (CDK7 [10]): more than 65%
inhibitory activity in the in vitro kinase assay with C312S mutant (CDK7 C312S): abolished the inhibitory activity
number of differentially expressed genes (WT HAP1 cells): 1452 genes
inhibition of CDK12 (CDK12): no inhibition
maximal inhibition of proliferation (residual, of the original cell count) (Jurkat cells): ≤ 20%

CCC(=O)Nc1ccc(C(=O)Nc2n[nH]c3c2CN(C(=O)N[C@H](CN(C)C)c2ccccc2)C3(C)C)cc1 [YKL-5-167, (S)-N-(2-(dimethylamino)-1-phenylethyl)-6,6-dimethyl-3-(4-propionamidobenzamido)-4,6-dihydropyrrolo[3,4-c]pyrazole-5(1H)-carboxamide]
effect on CDK1 T-loop phosphorylation (phospho-CDK1(T161)): no detectable effect
effect on CDK2 T-loop phosphorylation (CDK2(T160)): no detectable effect
fold higher concentrations required to function as a competitor (CDK7-cyclin H [11]): 10 fold
time required for equivalent engagement of CDK7 (>50%) (CDK7-cyclin H [3]; HAP1 cells): 6 h
fold less effective as a competitor for CDK7-cyclin H (CDK7-cyclin H [3]; relative to YKL-5-124): 100 fold
activity as competitor following washout (CDK7-cyclin H [3]; washout after 3-hour treatment): inactive following washout
inhibition of phosphorylation of RNA polymerase II substrate (CDK7 [12]): little or no inhibition
effect on cell cycle distribution (HAP1 cells [9]): no effect on cell cycle distribution
CDK7 engagement in KiNativ (CDK7 [10]): only weakly engaged
